This note sets out measurements from paper PMC10692362 (Acta Pharmaceutica Sinica. B, 2023).

For data set [1], the system named is LCC-2 cells. Briefly: Cell viability assay on tamoxifen-resistant LCC-2 cells. Type of data set: cell-based. The conditions noted are these: Homo sapiens, LCC2, read-out: LCC-2 IC50.
Data set [2] addresses T1, ERα (Homo sapiens, UniProt P03372).
T1 sequence (P03372 1-595): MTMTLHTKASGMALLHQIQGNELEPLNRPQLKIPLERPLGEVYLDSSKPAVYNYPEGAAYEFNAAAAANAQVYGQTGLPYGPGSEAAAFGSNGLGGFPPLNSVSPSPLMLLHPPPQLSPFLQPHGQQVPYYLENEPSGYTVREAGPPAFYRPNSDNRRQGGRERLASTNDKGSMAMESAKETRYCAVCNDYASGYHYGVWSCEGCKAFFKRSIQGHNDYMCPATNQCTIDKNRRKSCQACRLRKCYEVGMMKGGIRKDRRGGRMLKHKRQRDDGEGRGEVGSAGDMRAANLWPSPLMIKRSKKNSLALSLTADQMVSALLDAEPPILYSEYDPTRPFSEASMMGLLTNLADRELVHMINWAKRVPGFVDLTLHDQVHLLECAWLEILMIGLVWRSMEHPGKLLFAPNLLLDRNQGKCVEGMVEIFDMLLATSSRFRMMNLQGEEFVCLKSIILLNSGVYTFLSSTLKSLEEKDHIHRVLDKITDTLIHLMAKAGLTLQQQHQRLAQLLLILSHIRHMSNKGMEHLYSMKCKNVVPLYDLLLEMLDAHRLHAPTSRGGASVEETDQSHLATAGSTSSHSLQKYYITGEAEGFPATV
Briefly: Immunoblot analysis of ERα degradation in MCF-7 cells. Type of data set: cell-based. The conditions noted are these: MCF-7 cells; for ERα degradation (immunoblot): 1 or 5 μmol/L. Background: A western blot detects proteins with antibodies after separation by electrophoresis.

Data set [3] concerns the target human ERβ LBD (Homo sapiens, UniProt Q92731). Briefly: Competitive fluorescence polarization binding assay, ERβ. Particulars: for RBA ERβ: IC50 estradiol/IC50 compound × 100, estradiol = 100%.
In data set [4] the test system is MCF-10A cells. Type of data set: cell-based, human. Particulars: TI = IC50 MCF-10A / IC50 MCF-7.
The subject of data set [5] is T-47D^D538G cells. Briefly: Cell viability assay. Type of data set: cell-based, human. The conditions noted are these: Homo sapiens, 72 h, read-out: T-47D^D538G IC50.
In data set [6] the target is T1, ERα. Briefly: cell-based. Type of data set: cell-based. Particulars: for Agonist mode ERα Eff (%E2): control as 0%, 10 nmol/L E2 as 100%.
Data set [7] has as its system T-47D^Y537S cells. Briefly: Cell viability assay. Type of data set: cell-based, human. The conditions noted are these: Homo sapiens, 72 h, read-out: T-47D^Y537S IC50.
Data set [8] addresses T2, human ERα LBD (Homo sapiens, UniProt P03372).
T2 sequence (P03372 311-547 limits assumed): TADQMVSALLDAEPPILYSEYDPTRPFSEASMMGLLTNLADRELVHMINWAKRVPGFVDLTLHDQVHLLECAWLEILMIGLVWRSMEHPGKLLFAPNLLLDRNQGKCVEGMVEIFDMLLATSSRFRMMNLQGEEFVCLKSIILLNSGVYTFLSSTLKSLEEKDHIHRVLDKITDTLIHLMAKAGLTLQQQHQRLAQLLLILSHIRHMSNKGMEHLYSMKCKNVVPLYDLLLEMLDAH
Nature of the data set: Competitive fluorescence polarization binding assay, ERα. The conditions noted are these: for RBA ERα: IC50 estradiol/IC50 compound × 100, estradiol = 100%; for α/β ratio: ratio of RBA ERα to RBA ERβ. A general note: In fluorescence polarisation assays a small probe gives low polarisation when free and higher when bound to something large.

Data set [9] concerns the target ERβ (Homo sapiens, UniProt Q92731). Nature of the data set: ER transcriptional activity. Type of data set: cell-based. The conditions noted are these: for Agonist mode ERβ Eff (%E2): control as 0%, 10 nmol/L E2 as 100%; for Antagonist mode ERβ Eff (%E2): with 10 nmol/L 17β-estradiol.
Data set [10] relates to T-47D cells. Nature of the data set: Cell viability assay. Type of data set: cell-based, human. The conditions noted are these: Homo sapiens, T47D, 72 h, read-out: T-47D IC50.
Data set [11] concerns MCF-7 cells. Nature of the data set: Cell viability assay. Type of data set: cell-based, human. Particulars: Homo sapiens, MCF7, 72 h, read-out: MCF-7 IC50.
Data set [12] concerns MCF-7 tumor xenograft. Briefly: MCF-7 tumor xenograft model in BALB/c nude mice. The conditions noted are these: 2 mg/kg ip every other day, Day 32. Type of data set: in vivo. An outline of the steps:
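Female BALB/c nude mice (15–18 g, 5 weeks old) received 1 × 10⁷ MCF-7 cells in 100 μL PBS into the right axillary mammary fat pad. Tumour volume (W² × L × 0.5) and body weight were measured every 2 days. Mice were sacrificed on Day 33. Tumours were assessed by IHC (Ki-67, ERα) and ERα Western blot.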

The target of data set [13] is T3, ERα C530S mutant (Homo sapiens, UniProt P03372, C530S).
T3 sequence (P03372 1-595 C530S): T1 sequence (P03372 1-595) with C530S
Nature of the data set: Transcriptional activity. Type of data set: cell-based. Particulars: HEK-293T^C530S cells, compared with wild type.

The subject of data set [14] is ERα. Briefly: Immunoblot analysis of ERα degradation across ERα^WT and ERα^MUT BC cell lines. Type of data set: cell-based, human. The conditions noted are these: 10 μmol/L MG-132 alone.

The structures appear in SMILES notation. Residue numbers refer to the chain shown, from its start. Where two headings read alike, the source gives them in different places. Peptide text beside a SMILES is read from it. * marks the point of attachment. Cbz = O=C(OCc1ccccc1)*

The term IC50 denotes the concentration at which inhibition is half-maximal. Usually Ki stands for the dissociation constant of the complex between target and ligand, obtained from inhibition or displacement. Usually EC50 stands for the concentration giving half of the maximal effect.

Chain of ERβ (Q92731 whole entry): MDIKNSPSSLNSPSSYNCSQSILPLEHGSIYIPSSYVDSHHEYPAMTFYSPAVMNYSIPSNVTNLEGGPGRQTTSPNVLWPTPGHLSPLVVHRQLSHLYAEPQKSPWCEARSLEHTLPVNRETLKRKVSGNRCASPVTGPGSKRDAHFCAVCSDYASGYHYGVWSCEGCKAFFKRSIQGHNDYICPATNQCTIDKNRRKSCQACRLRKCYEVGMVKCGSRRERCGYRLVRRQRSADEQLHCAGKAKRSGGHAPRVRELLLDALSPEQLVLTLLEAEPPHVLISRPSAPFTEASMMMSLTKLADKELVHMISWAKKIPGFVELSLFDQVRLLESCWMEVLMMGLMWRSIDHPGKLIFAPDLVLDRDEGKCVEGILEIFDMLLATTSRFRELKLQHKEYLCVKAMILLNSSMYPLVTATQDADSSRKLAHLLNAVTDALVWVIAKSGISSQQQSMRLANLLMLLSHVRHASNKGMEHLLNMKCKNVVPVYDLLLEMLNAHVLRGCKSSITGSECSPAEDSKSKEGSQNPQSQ
Chain of human ERβ LBD (Q92731 264-498 limits assumed): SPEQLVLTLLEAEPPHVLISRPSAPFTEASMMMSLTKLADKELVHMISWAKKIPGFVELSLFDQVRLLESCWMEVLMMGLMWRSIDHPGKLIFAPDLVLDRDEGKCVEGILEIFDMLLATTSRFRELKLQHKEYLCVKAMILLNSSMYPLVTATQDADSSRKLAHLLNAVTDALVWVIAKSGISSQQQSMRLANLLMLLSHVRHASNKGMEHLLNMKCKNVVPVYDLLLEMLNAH

Regarding `COc1ccc(N(CC(F)(F)F)S(=O)(=O)C2CC3OC2C(c2ccc(O)cc2)=C3c2ccc(NC(=O)C=C(C)C)cc2)cc1` (stereo not drawn) [Compound 29f, N-(4-(3-(4-Hydroxyphenyl)-5-(N-(4-methoxyphenyl)-N-(2,2,2-trifluoroethyl)sulfamoyl)-7-oxabicyclo[2.2.1]hept-2-en-2-yl)phenyl)-3-methylbut-2-enamide], the IC50 in data set [1] was 15100 ± 1370 nM; in data set [5], 8530 ± 470 nM; in data set [6] (read-out: Antagonist mode ERα IC50, with 10 nmol/L 17β-estradiol), 210 nM; in data set [7] it was over 31000 nM; in data set [10] it was 8580 ± 360 nM; in data set [11], 94 ± 1 nM. Besides, the “ERα degradation (immunoblot) at 1 μmol/L” value in [2] was “efficient ability to degrade ERα”. Moreover, the “ERα degradation (immunoblot)” value in data set [2] was “effective in inducing ERα degradation”. For the same molecule, in data set [3], the “RBA ERβ” value was found to be 1.64 ± 0.45%. The results for the Ki in [3] (read-out: Ki ERβ) and in data set [8] (read-out: Ki ERα) were 4.07 nM and 0.19 nM, respectively. The “TI (therapeutic index)” value in data set [4] worked out at 54.89. Also, in data set [6], the “Agonist mode ERα Eff (%E2)” value came to 65 ± 5 %E2. Moreover, in data set [6] (read-out: Agonist mode ERα EC50, HEK-293T luciferase), the EC50 was found to be 4910 nM. Further, the “Antagonist mode ERα Eff (%E2)” value in [6] (with 10 nmol/L 17β-estradiol) worked out at 35 ± 2 %E2. In addition, the “RBA ERα” value in data set [8] was 14.48 ± 0.65%. Also, the α/β ratio in data set [8] came out at 8.83. In data set [9], the “Agonist mode ERβ Eff (%E2)” value is recorded as 9 ± 2 %E2. In data set [9], the “Antagonist mode ERβ Eff (%E2)” value came to 13 ± 1 %E2.
With `CCN(c1ccc(O)cc1)S(=O)(=O)C1CC2OC1C(c1ccc(O)cc1)=C2c1ccc(NC(=O)C=C(C)C)cc1` (stereo not drawn) [Compound 29i, N-(4-(5-(N-Ethyl-N-(4-hydroxyphenyl)sulfamoyl)-3-(4-hydroxyphenyl)-7-oxabicyclo[2.2.1]hept-2-en-2-yl)phenyl)-3-methylbut-2-enamide], the IC50 in data set [1] stood at 4070 ± 130 nM. In data set [2], the “ERα degradation (immunoblot) at 1 μmol/L” value was “efficient ability to degrade ERα” and the “ERα degradation (immunoblot)” value was “effective in inducing ERα degradation”. For the same molecule, in data set [3], the affinity, expressed as Ki, was 1.3 nM and the “RBA ERβ” value was determined as 5.12 ± 0.39%. For the same molecule, the “TI (therapeutic index)” value in data set [4] is 122.82. Besides, the IC50 in data set [5] was found to be 4250 ± 190 nM. Moreover, in data set [6], the IC50 was determined as 66 nM and the “Agonist mode ERα Eff (%E2)” value is 15 ± 2 %E2. Further, in data set [6] (with 10 nmol/L 17β-estradiol), the “Antagonist mode ERα Eff (%E2)” value was 62 ± 5 %E2. In addition, the IC50 in data set [7] came to 1890 ± 170 nM. Moreover, in data set [8], the Ki was determined as 0.09 nM, the “RBA ERα” value turned out to be 29.85 ± 1.09% and the α/β ratio is 5.83. For the same molecule, in [9], the IC50 was 1020 nM, the “Agonist mode ERβ Eff (%E2)” value is given as 34 ± 2 %E2 and the “Antagonist mode ERβ Eff (%E2)” value worked out at 78 ± 2 %E2. In data set [10], the IC50 is 3490 ± 60 nM. In addition, the IC50 in data set [11] is 71 ± 27 nM.
On to `C[C@]12CC[C@@H]3c4ccc(O)cc4C[C@@H](CCCCCCCCC[S+]([O-])CCCC(F)(F)C(F)(F)F)[C@H]3[C@@H]1CC[C@@H]2O` (stereo partly drawn) [Ful, Fulvestrant, reference compound], for which the IC50 stood at 11000 ± 450 nM in [1]; 3920 ± 220 nM in data set [5]; 2220 ± 170 nM in data set [7]; 1760 ± 60 nM in data set [10]; 140 ± 50 nM in data set [11]. In addition, the “Antagonist mode ERα Eff (%E2)” value in data set [6] (with 10 nmol/L 17β-estradiol) was determined as 80 ± 2 %E2. The “TGI (tumor growth inhibition)” value in [12] amounted to 79%. For the same molecule, the “Effect of C530S mutation on antagonistic activity” value in data set [13] was “unaffected by this mutation”. Also, in data set [9], the “Antagonist mode ERβ Eff (%E2)” value was 73 ± 1 %E2.
Consider `CC(C)C[C@@H](C=O)NC(=O)[C@H](CC(C)C)NC(=O)[C@H](CC(C)C)NC(=O)OCc1ccccc1` [MG-132, reference compound] (Cbz-Leu-Leu-Leu-aldehyde), for which the “Effect on ERα degradation, alone” value in data set [14] was “no effect on ERα degradation”.
